# From ChEMBL document CHEMBL4346672, “Antimicrobial and KPC/AmpC inhibitory activity of functionalized benzosiloxaboroles” (Eur J Med Chem, 2019)
# Active and inactive are the calls of the source. No cut-off for these calls is given here.
# What was measured:
# Candida parapsilosis [1] = experiment: Antifungal activity against Candida parapsilosis ATCC 22019 assessed as diameter of zone inhibition incubated for 24 hrs by CLSI disc diffusion method; type: functional
# Procedure, shortened: (§1)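 Yeast disc diffusion on Mueller-Hinton agar supplemented with 2% glucose and 0.5 mg/L methylene blue. Compounds in DMSO. Yeasts subcultured on Sabouraud dextrose agar before testing. Zones read after 35 °C, 24 h.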
# Escherichia coli [2] = experiment: Antibacterial activity against Escherichia coli ATCC 25922 assessed as fold reduction of MIC in presence of efflux pump inhibitor PAbetaN incubated for 18 hrs by CLSI broth microdilution method; type: functional
# Procedure, shortened: (§2)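 MICs determined with and without PAβN at 50 mg/L in Mueller-Hinton broth containing 1 mM MgSO₄. 2-fold serial dilutions per CLSI. Fold change taken from the paired MICs after 35 °C, 18 h.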
# Candida albicans [3] = experiment: Antifungal activity against Candida albicans ATCC 90028 assessed as diameter of zone inhibition incubated for 24 hrs by CLSI disc diffusion method; type: functional; procedure, shortened: as §1
# Serratia marcescens = conditions: ATCC 13880
# [4] = test system: Meyerozyma guilliermondii; experiment: Antifungal activity against Candida guilliermondii IBA 155 assessed as diameter of zone inhibition incubated for 24 hrs by CLSI disc diffusion method; type: functional; procedure, shortened: as §1
# Bacillus subtilis = experiment: Antibacterial activity against Bacillus subtilis ATCC 6633 assessed as diameter of zone inhibition measured after 18 hrs by CLSI disc diffusion method; type: functional
# Procedure, shortened: (§3)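 Disc diffusion on Mueller-Hinton II agar. Compounds dissolved in DMSO. Strains stored at -80 °C and subcultured twice on tryptic soy agar before testing. Inhibition zones read after 35 °C, 18 h.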
# Proteus mirabilis [5] = experiment: Antibacterial activity against Proteus mirabilis ATCC 12453 measured after 18 hrs by CLSI broth dilution method; type: functional; conditions: ATCC 12453, 18 h
# Procedure, shortened: (§4)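 Broth MIC in Mueller-Hinton II broth following CLSI, compounds dissolved in DMSO. Strains subcultured twice on tryptic soy agar before testing. Growth read after 35 °C, 18 h.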
# Enterococcus faecium [6] = experiment: Antibacterial activity against Enterococcus faecium ATCC 6057 measured after 18 hrs by CLSI broth dilution method; type: functional; conditions: ATCC 6057, 18 h; procedure, shortened: as §4
# Pseudomonas aeruginosa [7] = experiment: Antibacterial activity against Pseudomonas aeruginosa ATCC 27853 measured after 18 hrs by CLSI broth dilution method; type: functional; conditions: ATCC 27853, 18 h; procedure, shortened: as §4
# [8] = test system: Bordetella bronchiseptica; experiment: Antibacterial activity against Bordetella bronchiseptica ATCC 4617 measured after 18 hrs by CLSI broth dilution method; type: functional; conditions: ATCC 4617, 18 h; procedure, shortened: as §4
# Candida albicans [9] = experiment: Antifungal activity against Candida albicans ATCC 90028 assessed as decrease in fungal cell growth at 0.78 to 12.5 mg/L incubated for 24 hrs by CLSI broth dilution method; type: functional; conditions: ATCC 90028, 24 h
# Procedure, shortened: (§5)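 Yeast broth dilution in RPMI 1640 with 2% glucose, compounds in DMSO. Yeasts pre-grown on Sabouraud dextrose agar. Growth read after 35 °C, 24 h.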
# [10] = test system: Bordetella bronchiseptica; experiment: Antibacterial activity against Bordetella bronchiseptica ATCC 4617 assessed as diameter of zone inhibition measured after 18 hrs by CLSI disc diffusion method; type: functional; procedure, shortened: as §3
# Enterococcus faecalis = experiment: Antibacterial activity against Enterococcus faecalis ATCC 29212 measured after 18 hrs by CLSI broth dilution method; type: functional; conditions: ATCC 29212, 18 h; procedure, shortened: as §4
# [11] = Dissociation constant, pKa1 of compound in 0.1 M NaOH by potentiometric analysis; type: physicochemical
# Proteus mirabilis [12] = experiment: Antibacterial activity against Proteus mirabilis ATCC 12453 assessed as diameter of zone inhibition measured after 18 hrs by CLSI disc diffusion method; type: functional; procedure, shortened: as §3
# Candida parapsilosis [13] = experiment: Antifungal activity against Candida parapsilosis ATCC 22019 assessed as decrease in fungal cell growth at 0.78 to 12.5 mg/L incubated for 24 hrs by CLSI broth dilution method; type: functional; conditions: Lodderomyces parapsilosis, ATCC 22019, 24 h; procedure, shortened: as §5
# Pichia kudriavzevii = experiment: Antifungal activity against Candida krusei ATCC 6258 assessed as decrease in fungal cell growth at 0.78 to 12.5 mg/L incubated for 24 hrs by CLSI broth dilution method; type: functional; conditions: ATCC 6258, 24 h; procedure, shortened: as §5
# Klebsiella pneumoniae [14] = experiment: Antibacterial activity against Klebsiella pneumoniae ATCC 13883 measured after 18 hrs by CLSI broth dilution method; type: functional; conditions: ATCC 13883, 18 h; procedure, shortened: as §4
# Burkholderia cepacia = experiment: Antibacterial activity against Burkholderia cepacia ATCC 25416 assessed as diameter of zone inhibition measured after 18 hrs by CLSI disc diffusion method; type: functional; procedure, shortened: as §3
# Escherichia coli [15] = experiment: Antibacterial activity against Escherichia coli ATCC 25922 assessed as diameter of zone inhibition measured after 18 hrs by CLSI disc diffusion method; type: functional; procedure, shortened: as §3
# Enterococcus faecium [16] = experiment: Antibacterial activity against Enterococcus faecium ATCC 6057 assessed as diameter of zone inhibition measured after 18 hrs by CLSI disc diffusion method; type: functional; procedure, shortened: as §3
# Acinetobacter baumannii [17] = experiment: Antibacterial activity against Acinetobacter baumannii ATCC 19606 assessed as diameter of zone inhibition measured after 18 hrs by CLSI disc diffusion method; type: functional; procedure, shortened: as §3
# [18] = test system: Stenotrophomonas maltophilia; experiment: Antibacterial activity against Stenotrophomonas maltophilia ATCC 13637 assessed as fold reduction of MIC in presence of efflux pump inhibitor PAbetaN incubated for 18 hrs by broth microdilution method; type: functional; procedure, shortened: as §2
# [19] = test system: Stenotrophomonas maltophilia; experiment: Antibacterial activity against Stenotrophomonas maltophilia ATCC 13637 measured after 18 hrs by CLSI broth dilution method; type: functional; conditions: ATCC 13637, 18 h; procedure, shortened: as §4
# Proteus mirabilis [20] = experiment: Antibacterial activity against Proteus mirabilis ATCC 12453 assessed as fold reduction of MIC in presence of efflux pump inhibitor PAbetaN incubated for 18 hrs by broth microdilution method; type: functional; procedure, shortened: as §2
# Staphylococcus aureus = experiment: Antibacterial activity against Staphylococcus aureus ATCC 6538P measured after 18 hrs by CLSI broth dilution method; type: functional; procedure, shortened: as §4
# [21] = test system: Meyerozyma guilliermondii; experiment: Antifungal activity against Candida guilliermondii IBA 155 assessed as decrease in fungal cell growth at 0.78 to 12.5 mg/L incubated for 24 hrs by CLSI broth dilution method; type: functional; conditions: IBA 155, 24 h; procedure, shortened: as §5
# [22] = test system: Staphylococcus epidermidis; experiment: Antibacterial activity against Staphylococcus epidermidis ATCC 12228 assessed as diameter of zone inhibition measured after 18 hrs by CLSI disc diffusion method; type: functional; procedure, shortened: as §3
# Acinetobacter baumannii [23] = experiment: Antibacterial activity against Acinetobacter baumannii ATCC 19606 measured after 18 hrs by CLSI broth dilution method; type: functional; conditions: ATCC 19606, 18 h; procedure, shortened: as §4
# Pseudomonas aeruginosa [24] = experiment: Antibacterial activity against Pseudomonas aeruginosa ATCC 27853 assessed as diameter of zone inhibition measured after 18 hrs by CLSI disc diffusion method; type: functional, organism-based; procedure, shortened: as §3
# Saccharomyces cerevisiae = experiment: Antifungal activity against Saccharomyces cerevisiae ATCC 9763 assessed as decrease in fungal cell growth at 0.78 to 12.5 mg/L incubated for 24 hrs by CLSI broth dilution method; type: functional; conditions: ATCC 9763, 24 h
# Procedure, shortened: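 Yeast strain subcultured on Sabouraud dextrose agar for 24–48 h at 30 °C before testing. Compounds dissolved in DMSO.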
# Candida tropicalis = experiment: Antifungal activity against Candida tropicalis IBA 171 assessed as decrease in fungal cell growth at 0.78 to 12.5 mg/L incubated for 24 hrs by CLSI broth dilution method; type: functional; conditions: IBA 171, 24 h; procedure, shortened: as §5
# Klebsiella pneumoniae [25] = experiment: Antibacterial activity against Klebsiella pneumoniae ATCC 13883 assessed as fold reduction of MIC in presence of efflux pump inhibitor PAbetaN incubated for 18 hrs by broth microdilution method; type: functional; procedure, shortened: as §2
SMILES,diameter of the inhibition zone (DIZ) (Candida parapsilosis [1]),fold change (FC) (Escherichia coli [2]),diameter of the inhibition zone (DIZ) (Candida albicans [3]),DIZ (Serratia marcescens),diameter of the inhibition zone (DIZ) [4],diameter of the inhibition zone (DIZ) (Bacillus subtilis),MIC (Proteus mirabilis [5]),MIC (Enterococcus faecium [6]),MIC (Pseudomonas aeruginosa [7]),MIC [8],MIC (Candida albicans [9]),diameter of the inhibition zone (DIZ) [10],MIC (Enterococcus faecalis),pKa [11],diameter of the inhibition zone (DIZ) (Proteus mirabilis [12]),MIC (Candida parapsilosis [13]),MIC (Pichia kudriavzevii),MIC (Klebsiella pneumoniae [14]),diameter of the inhibition zone (DIZ) (Burkholderia cepacia),diameter of the inhibition zone (DIZ) (Escherichia coli [15]),other results
C[Si]1(C)OB(O)c2ccc(F)c(F)c21,11 mm,32,15 mm,inactive,30 mm,28 mm,> 400 mg/L,100 mg/L,> 400 mg/L,> 400 mg/L,100 mg/L,inactive,100 mg/L,6.1,12 mm,12.5 mg/L,100 mg/L,> 400 mg/L,inactive,inactive,diameter of the inhibition zone (DIZ) (Enterococcus faecium [16]): 18 mm; diameter of the inhibition zone (DIZ) (Acinetobacter baumannii [17]): inactive; fold change (FC) [18]: 16; MIC [19]: 200 mg/L; fold change (FC) (Proteus mirabilis [20]): 2; MIC (Staphylococcus aureus): 25 mg/L; MIC [21]: 3.12 mg/L; diameter of the inhibition zone (DIZ) [22]: 33 mm; MIC (Acinetobacter baumannii [23]): 200 mg/L; diameter of the inhibition zone (DIZ) (Pseudomonas aeruginosa [24]): inactive; MIC (Saccharomyces cerevisiae): 12.5 mg/L; MIC (Candida tropicalis): 6.25 mg/L; fold change (FC) (Klebsiella pneumoniae [25]): 16
C[Si]1(C)OB(O)c2ccc(B(O)O)cc21,inactive,8,inactive,inactive,inactive,19 mm,> 400 mg/L,200 mg/L,> 400 mg/L,> 400 mg/L,400 mg/L,inactive,200 mg/L,7.7,inactive,200 mg/L,400 mg/L,> 400 mg/L,inactive,inactive,diameter of the inhibition zone (DIZ) (Enterococcus faecium [16]): 12 mm; diameter of the inhibition zone (DIZ) (Acinetobacter baumannii [17]): inactive; fold change (FC) [18]: 8; MIC [19]: 400 mg/L; fold change (FC) (Proteus mirabilis [20]): 4; MIC (Staphylococcus aureus): 200 mg/L; MIC [21]: > 400 mg/L; diameter of the inhibition zone (DIZ) [22]: 32 mm; MIC (Acinetobacter baumannii [23]): > 400 mg/L; diameter of the inhibition zone (DIZ) (Pseudomonas aeruginosa [24]): inactive; MIC (Saccharomyces cerevisiae): 100 mg/L; MIC (Candida tropicalis): 200 mg/L; fold change (FC) (Klebsiella pneumoniae [25]): 4
C[Si]1(C)OB(O)c2cc3c(c(F)c21)COB3O,inactive,16,inactive,inactive,inactive,29 mm,> 400 mg/L,50 mg/L,> 400 mg/L,200 mg/L,100 mg/L,13 mm,100 mg/L,6.3,inactive,50 mg/L,> 400 mg/L,> 400 mg/L,inactive,inactive,diameter of the inhibition zone (DIZ) (Enterococcus faecium [16]): 16 mm; diameter of the inhibition zone (DIZ) (Acinetobacter baumannii [17]): inactive; fold change (FC) [18]: 16; MIC [19]: 200 mg/L; fold change (FC) (Proteus mirabilis [20]): 8; MIC (Staphylococcus aureus): 3.12 mg/L; MIC [21]: 400 mg/L; diameter of the inhibition zone (DIZ) [22]: 34 mm; MIC (Acinetobacter baumannii [23]): > 400 mg/L; diameter of the inhibition zone (DIZ) (Pseudomonas aeruginosa [24]): inactive; MIC (Saccharomyces cerevisiae): 100 mg/L; MIC (Candida tropicalis): 100 mg/L; fold change (FC) (Klebsiella pneumoniae [25]): 32
C[Si]1(C)OB(O)c2cccc(B(O)O)c21,inactive,4,inactive,inactive,inactive,15 mm,> 400 mg/L,400 mg/L,> 400 mg/L,> 400 mg/L,> 400 mg/L,inactive,> 400 mg/L,7.4,inactive,400 mg/L,50 mg/L,> 400 mg/L,inactive,inactive,diameter of the inhibition zone (DIZ) (Enterococcus faecium [16]): inactive; diameter of the inhibition zone (DIZ) (Acinetobacter baumannii [17]): inactive; fold change (FC) [18]: 16; MIC [19]: > 400 mg/L; fold change (FC) (Proteus mirabilis [20]): 0; MIC (Staphylococcus aureus): 400 mg/L; MIC [21]: > 400 mg/L; diameter of the inhibition zone (DIZ) [22]: 22 mm; MIC (Acinetobacter baumannii [23]): 400 mg/L; diameter of the inhibition zone (DIZ) (Pseudomonas aeruginosa [24]): inactive; MIC (Saccharomyces cerevisiae): 50 mg/L; MIC (Candida tropicalis): 400 mg/L; fold change (FC) (Klebsiella pneumoniae [25]): 4
C[Si]1(C)OB(O)c2c(F)c3c(c(F)c21)B(O)OC3,inactive,8,inactive,inactive,inactive,29 mm,200 mg/L,25 mg/L,> 400 mg/L,100 mg/L,> 400 mg/L,inactive,25 mg/L,4.7,inactive,> 400 mg/L,> 400 mg/L,200 mg/L,23 mm,inactive,diameter of the inhibition zone (DIZ) (Enterococcus faecium [16]): 28 mm; diameter of the inhibition zone (DIZ) (Acinetobacter baumannii [17]): 15 mm; fold change (FC) [18]: 8; MIC [19]: 50 mg/L; fold change (FC) (Proteus mirabilis [20]): 4; MIC (Staphylococcus aureus): 6.25 mg/L; MIC [21]: > 400 mg/L; diameter of the inhibition zone (DIZ) [22]: 35 mm; MIC (Acinetobacter baumannii [23]): 400 mg/L; diameter of the inhibition zone (DIZ) (Pseudomonas aeruginosa [24]): inactive; MIC (Saccharomyces cerevisiae): > 400 mg/L; MIC (Candida tropicalis): > 400 mg/L; fold change (FC) (Klebsiella pneumoniae [25]): 16
